Series [1] in a line: In vitro liver microsomal stability. In kind it is in vitro ADME. The following applies: liver microsomes. In general terms: Microsomes from liver hold many membrane-bound enzymes, among them those of drug oxidation.
The test system of another series is HEK293 kidney cells. In kind it is cell-based. The following applies: 48 hours, Cell-Titer Glo.
For a further series, the system named is HepG2 liver cells. Kind of series: In vitro cytotoxicity, Cell-Titer Glo viability, HepG2. In kind it is cell-based. The following applies: 48 hours.
The test system of series [2] is BEAS2B lung epithelial cells. Kind of series: In vitro cytotoxicity, Cell-Titer Glo viability, BEAS2B. In kind it is cell-based. The following applies: 48 hours.
For a further series, the system named is rats. Description: Sensorimotor impairment in rats. In kind it is in vivo, rat. The following applies: 15 mg/kg, unpublished results.
Series [3] has as its system guinea pig tracheal rings. The following applies: cited from earlier work.
The test system of series [4] is murine house dust mite model of asthma. The following applies: cited from earlier work.
In a further series the test system is airway smooth muscle. The following applies: cited from earlier work.
The next series concerns mice. The following applies: aerosol delivery in mice; cited from earlier work.
Series [5] can be described thus: Solubility at 10 µM in PBS with 1% DMSO. In kind it is physicochemical. The following applies: aqueous buffer, kinetic from dmso stock.
A short description of series [6]: Solubility in rotarod vehicle. The following applies: 50% PBS, 40% propylene glycol, 10% DMSO; for 40 mg/kg i.p. dosing. In general terms: Falling from the rotarod earlier than controls is read as motor impairment.
The nature of series [7]: In vitro liver microsomal stability. In kind it is in vitro ADME, mouse. The following applies: mouse liver microsomes, 1 h.
Series [8] deals with ovalbumin (S/C) BALB/c mice. The following applies: given repeatedly over five days; listed as ethyl ester of XHE-III-74; cited from earlier work.
Series [9] concerns Swiss Webster mice. The following applies: cited from earlier work.
For series [10] the following is noted: mouse, cited from earlier work.
In another series the target is α4β3γ2 GABAAR (Homo sapiens, UniProt P18507+P48169). Kind of series: GABA induced current potentiation, α4β3γ2 GABAAR. In kind it is biochemical. The following applies: 1 µM compound, GABA EC20 concentration.
The subject of series [11] is guinea pig tracheal rings. The following applies: 50 µM compound, substance P contracted rings.
Series [12] deals with ovalbumin (S/C) BALB/c mice. In kind it is in vivo, mouse. The following applies: 40 mg/kg i.p. for 5 days, 12.5 mg/ml methacholine challenge, p<0.05. Put shortly:
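BALB/c mice were sensitized by ovalbumin injections (2 mg/kg/d in 2 mg alum, days 0, 7, 14) and challenged intranasally with ovalbumin (1.6 mg/kg/d, days 23–27); controls were saline-challenged. Test compound was given i.p. twice daily during the challenge period. Conscious mice had non-invasive sRaw measured after 1 min aerosolized PBS or methacholine (1.56–12.5 mg/mL), averaged over 3 min. Analysis used two-way repeated-measures ANOVA with Bonferroni post-test.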

A short description of series [13]: Pharmacokinetic study in mice. In kind it is in vivo, mouse.
In series [14] the test system is Swiss Webster mice. Kind of series: Rotarod assay of sensorimotor coordination in mice. The following applies: 40 mg/kg i.p., Swiss Webster mice, 10, 30 and 60 min.
A further series has as its system airway eosinophilia. The following applies: cited from earlier work.

Read-outs that look alike come from different tables or passages of the source.

By solubility is commonly meant the dissolved amount per volume that the medium holds. Low readings indicate a poorly soluble substance, high ones a readily soluble substance. By AUC is commonly meant concentration integrated over time. Low values mean less exposure, high ones more exposure. What is called fraction remaining is the share of the starting amount still present when the sample was taken. Lower therefore signals a greater loss.

Chain of α4β3γ2 GABAAR (P48169 36-554): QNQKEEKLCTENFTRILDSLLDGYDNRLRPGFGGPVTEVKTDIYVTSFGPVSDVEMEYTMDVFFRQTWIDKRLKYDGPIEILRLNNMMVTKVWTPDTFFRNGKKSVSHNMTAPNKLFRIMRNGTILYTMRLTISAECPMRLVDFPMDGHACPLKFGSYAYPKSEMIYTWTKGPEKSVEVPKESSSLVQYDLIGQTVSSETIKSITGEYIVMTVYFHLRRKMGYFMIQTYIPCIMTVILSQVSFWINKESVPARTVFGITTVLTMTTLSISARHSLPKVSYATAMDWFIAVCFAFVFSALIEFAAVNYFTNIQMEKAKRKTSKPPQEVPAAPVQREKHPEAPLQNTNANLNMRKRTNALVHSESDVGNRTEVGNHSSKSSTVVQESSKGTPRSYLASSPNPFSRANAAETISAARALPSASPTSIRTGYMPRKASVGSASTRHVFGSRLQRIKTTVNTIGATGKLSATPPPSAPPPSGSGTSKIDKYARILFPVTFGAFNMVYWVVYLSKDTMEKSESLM
Chain of α4β3γ2 GABAAR (P28472 26-473 partner): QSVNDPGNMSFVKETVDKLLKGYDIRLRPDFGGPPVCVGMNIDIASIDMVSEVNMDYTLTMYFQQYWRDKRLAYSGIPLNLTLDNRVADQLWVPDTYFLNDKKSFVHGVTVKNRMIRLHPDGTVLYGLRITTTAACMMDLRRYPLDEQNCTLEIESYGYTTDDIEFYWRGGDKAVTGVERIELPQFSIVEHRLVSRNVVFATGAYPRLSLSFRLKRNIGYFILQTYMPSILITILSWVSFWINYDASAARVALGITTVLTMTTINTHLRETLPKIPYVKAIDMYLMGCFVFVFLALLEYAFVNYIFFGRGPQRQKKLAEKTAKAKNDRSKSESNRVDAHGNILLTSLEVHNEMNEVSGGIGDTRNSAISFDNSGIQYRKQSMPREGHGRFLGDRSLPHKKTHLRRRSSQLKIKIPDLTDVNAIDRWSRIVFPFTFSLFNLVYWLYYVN
Chain of α4β3γ2 GABAAR (P18507 40-475): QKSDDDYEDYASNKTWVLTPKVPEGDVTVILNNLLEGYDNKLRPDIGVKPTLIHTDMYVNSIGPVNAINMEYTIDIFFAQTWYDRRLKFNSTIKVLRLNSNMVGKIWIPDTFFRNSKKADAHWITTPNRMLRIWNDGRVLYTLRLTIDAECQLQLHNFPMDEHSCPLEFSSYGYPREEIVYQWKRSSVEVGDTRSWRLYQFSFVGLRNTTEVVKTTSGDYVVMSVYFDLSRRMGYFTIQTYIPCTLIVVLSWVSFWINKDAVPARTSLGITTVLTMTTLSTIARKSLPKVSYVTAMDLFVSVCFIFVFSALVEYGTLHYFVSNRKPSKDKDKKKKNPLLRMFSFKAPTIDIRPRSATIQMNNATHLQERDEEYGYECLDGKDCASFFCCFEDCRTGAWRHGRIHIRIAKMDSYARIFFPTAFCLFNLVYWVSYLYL

As for `COc1ccc2c(c1)C(=O)N1CCC[C@H]1c1c(C(=O)OC(C)(C)C)ncn1-2` [Compound 7, (S)-tert-Butyl-7-methoxy-9-oxo-11,12,13,13a-tetrahydro-9H-benzo[e]imidazo[5,1-c]pyrrolo[1,2-a][1,4]diazepine-1-carboxylate], the “stability in the presence of human liver microsomes” value in series [1] is on record as “stable”. For the same compound, in the series on HEK293 kidney cells, the “Toxicity in HEK293 (Kidney) LD50” value is listed as more than 100 µM. Also, the “Toxicity in HEPG2 (Liver) LD50” value in the series with HepG2 liver cells is on record as more than 400 µM. In series [2], the “Toxicity in BEAS 2B (Lung) LD50” value is listed as more than 200 µM. The “sensorimotor impairment in rats” value in the series on rats is reported as “induced sensorimotor impairment”. Also, the “airway muscle constriction caused by substance P” value in series [3] is “significantly reduced airway muscle constriction”. Further, the “airway resistance in murine house dust mite model” value in series [4] is reported as “reduced airway resistance”. Also, the “relaxation of pre-contracted airway smooth muscle” value in the series on airway smooth muscle is “relaxed pre-contracted airway smooth muscle”. Also, the “airway hyperresponsiveness after aerosol delivery” value with mice is listed as “reduces airway hyperresponsiveness”.
For the compound `CCSC(=O)c1ncn2c1[C@@H]1CCCN1C(=O)c1cc(OC)ccc1-2` [Compound 13], the “Toxicity in HEK293 (Kidney) LD50” value in the series with HEK293 kidney cells was more than 100 µM. Besides, the “Toxicity in HEPG2 (Liver) LD50” value in the series with HepG2 liver cells is more than 100 µM. Also, in series [2], the “Toxicity in BEAS 2B (Lung) LD50” value is reported as more than 100 µM. The same compound displayed a solubility in [5] of less than 10 µM. Further, in [6], the “solubility in the vehicle” value is reported as “not soluble in the vehicle”.
For the compound `CCOC(=O)c1ncn2c1[C@@H]1CCCN1C(=O)c1cc(OC)ccc1-2` [Compound 5], the “loss at 1 h in mouse liver microsomes” value in series [7] is recorded as “less than 20%”. In addition, the “Toxicity in HEK293 (Kidney) LD50” value in the series with HEK293 kidney cells is recorded as more than 400 µM. The “Toxicity in HEPG2 (Liver) LD50” value in the series on HepG2 liver cells is more than 400 µM. For the same compound, the “Toxicity in BEAS 2B (Lung) LD50” value in series [2] is recorded as more than 400 µM. Also, in series [3], the “airway muscle constriction caused by substance P” value is given as “significantly reduced airway muscle constriction”. Besides, the “airway hyperresponsiveness in ovalbumin S/C asthma model” value in series [8] is on record as “reduced airway hyperresponsiveness”. Also, the “sensorimotor impairment on rotarod” value with Swiss Webster mice [9] (published previously) is “weakly induced sensorimotor impairment”. Moreover, the “AUC for lung exposure” value in series [10] (same dose as 16, lung) was 4516 ng·min/mL. The t1/2 in series [10] (same dose as 16) is recorded as 16.3 min.
In the case of `COc1ccc2c(c1)C(=O)N1CCC[C@H]1c1c(C(=O)N(C)C)ncn1-2` [Compound 16], in [7], the “loss at 1 h in mouse liver microsomes” value is given as “less than 20%”. Moreover, the “Toxicity in HEK293 (Kidney) LD50” value with HEK293 kidney cells is on record as more than 400 µM. In addition, the “Toxicity in HEPG2 (Liver) LD50” value in the series on HepG2 liver cells is more than 400 µM. The “Toxicity in BEAS 2B (Lung) LD50” value in series [2] is given as more than 400 µM. Moreover, the “potentiation of GABA induced current, α4β3γ2 GABAAR” value at α4β3γ2 GABAAR worked out at 319%. In addition, in series [11], the “time to airway smooth muscle relaxation effect” value is not above 15 min. For the same compound, the “specific airway resistance (sRAW) vs vehicle, 5 day treatment” value in series [12] was “significant reduction in sRAW”. Besides, in [13] (mouse, 5 mg/kg i.p.), the “blood brain barrier penetration” value is on record as “did penetrate the blood brain barrier”. Besides, in series [13] (mouse, lung, ip, 5 mg/kg), the exposure (AUC) is 12.7 ng·h/mL. Besides, the “sensorimotor impairment on rotarod” value in the series on Swiss Webster mice [14] is recorded as “did not induce sensorimotor impairment”.
Consider `COc1ccc2c(c1)C(=O)N1CCC[C@H]1c1c(C(=O)SC(C)(C)C)ncn1-2` [Compound 14], for which the “Toxicity in HEK293 (Kidney) LD50” value in the series on HEK293 kidney cells was found to be 18.8 ± 2.4 µM. For the same compound, the “Toxicity in HEPG2 (Liver) LD50” value with HepG2 liver cells is listed as more than 100 µM. In series [2], the “Toxicity in BEAS 2B (Lung) LD50” value was more than 100 µM. In series [5], this compound had a solubility of less than 10 µM. Besides, the “solubility in the vehicle” value in [6] is “not soluble in the vehicle”.
`COc1ccc2c(c1)C(=O)N1CCC[C@H]1c1c(C(=O)O)ncn1-2` [Compound 9, (S)-7-Methoxy-9-oxo-11,12,13,13a-tetrahydro-9H-benzo[e]imidazo[5,1-c]pyrrolo[1,2-a][1,4]di-azepine-1-carboxylic acid] returned an amount remaining at 1 h in series [1] (human) of less than 80%. Moreover, the “Toxicity in HEK293 (Kidney) LD50” value in the series with HEK293 kidney cells is reported as more than 400 µM. For the same compound, the “Toxicity in HEPG2 (Liver) LD50” value in the series on HepG2 liver cells is more than 400 µM. In [2], the “Toxicity in BEAS 2B (Lung) LD50” value is more than 400 µM. In addition, the “metabolite in blood samples” value in series [13] (after 5 mg/kg i.p. of 16, mouse blood) was “not detected in any blood samples”. Besides, the “airway muscle constriction caused by substance P” value in [3] is on record as “significantly reduced airway muscle constriction”. Further, the figures for the “airway eosinophilia” value in the series on airway eosinophilia and in the series on airway eosinophilia (listed as XHE-III-74A) were “decreased airway eosinophilia” and “significantly reduced airway eosinophilia”, respectively. In the series on Swiss Webster mice [9], the “CNS effects” value is given as “no CNS effects”.
As to `[2H]C([2H])([2H])Oc1ccc2c(c1)C(=O)N1CCC[C@H]1c1c(C(=O)SC(C)(C)C)ncn1-2` [Compound 14a], in the series with HEK293 kidney cells, the “Toxicity in HEK293 (Kidney) LD50” value stood at 16.8 ± 2.0 µM. In the series with HepG2 liver cells, the “Toxicity in HEPG2 (Liver) LD50” value is recorded as more than 100 µM. Also, the “Toxicity in BEAS 2B (Lung) LD50” value in series [2] is recorded as more than 100 µM. The solubility in series [5] is less than 10 µM. Moreover, the “solubility in the vehicle” value in series [6] is recorded as “not soluble in the vehicle”.
With `[2H]C([2H])([2H])Oc1ccc2c(c1)C(=O)N1CCC[C@H]1c1c(C(=O)SCC)ncn1-2` [Compound 13a], in the series with HEK293 kidney cells, the “Toxicity in HEK293 (Kidney) LD50” value is more than 100 µM. Also, the “Toxicity in HEPG2 (Liver) LD50” value with HepG2 liver cells is given as more than 100 µM. Besides, in series [2], the “Toxicity in BEAS 2B (Lung) LD50” value is more than 100 µM. For the same compound, the solubility in series [5] is less than 10 µM. The “solubility in the vehicle” value in [6] is “not soluble in the vehicle”.
As to `COc1ccc2c(c1)C(=O)N1CCC[C@H]1c1c(C(=O)OC(C(F)(F)F)C(F)(F)F)ncn1-2` [Compound 12], the “Toxicity in HEK293 (Kidney) LD50” value in the series on HEK293 kidney cells was more than 200 µM. Moreover, in the series with HepG2 liver cells, the “Toxicity in HEPG2 (Liver) LD50” value was more than 400 µM. The “Toxicity in BEAS 2B (Lung) LD50” value in [2] is more than 400 µM. The compound further displayed a solubility in series [5] of less than 10 µM. The “solubility in the vehicle” value in series [6] is on record as “not soluble in the vehicle”.

The values are drawn from PMC5253108 (European journal of medicinal chemistry, 2016).
